13 compounds from PubChem BioAssay can be followed below.

The source made the active and inactive calls.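 How the source made its calls, unless noted: active means inhibition of the reporter signal at or above 50%; inactive means inhibition below 50%.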

Assay [1] in a line: inhibitors of TNFa-induced NFkB p65 translocation, primary screen, imaging, HUVEC, MLSMR starter and 10KST1 sets (AID 438;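 active means inhibition above 20% together with a positive visual image hit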;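 further: compound added about 3h40 before a 20 min TNFalpha stimulation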;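 on inhibition: signal is the nuclear over cytoplasmic p65 intensity ratio per well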). The settings on record: HUVEC TNFa-induced p65 nuclear translocation; cell count: measured here: nuclei count (cytotoxicity indicator), at 2.08 µM; inhibition: at 2 µM, stronger effect = higher value, 0% TNFa-plus-vehicle, 100% no-TNFa wells.
Assay [2] can be described thus: inhibitors of mutant huntingtin aggregation, primary screen, imaging, exon1htt(103Q)mCFP cells, high-content imaging (AID 483;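 active means visual image review flags a hit and inhibition of aggregation exceeds 20%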;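 further: compound exposure lasted 3 days before fixation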;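 on nuclei count: percent of the per-plate median nuclei count of sample wells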). The settings on record: exon1htt(103Q)mCFP cell line, aggregate imaging, at 2 µM; inhibition of aggregation: stronger effect = higher value; nuclei count: measured here: cell count, toxicity.
The nature of assay [3]: inhibitors of E-selectin induction by TNFa, primary screen, imaging, HUVEC, immunofluorescence, MLSMR starter and 10KST1 sets (AID 487;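 active means visually confirmed hit in the image check and inhibition above 20%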;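 on inhibition: signal is fraction of cell area covered by stained E-selectin grains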;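 on nuclei count: 100% = median nuclei count of all wells on the same plate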). The settings on record: HUVEC TNFalpha-induced E-selectin immunofluorescence imaging, at 2 µM; inhibition: stronger effect = higher value; nuclei count: measured here: cell number, toxicity.
For assay [4], the target named is Voltage-gated potassium channel subunit beta-2 (Rattus norvegicus) (UniProt P62483). The assay can be described thus: KvBeta enzyme negative modulators, primary screen, biochemical, NADPH fluorescence (AID 622;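 active means fluorescence slope higher than the sample average by over 3 SD, cut at about -0.22 in these data, passing the limit was not always enough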;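 further: slope of raw intensity against log time taken from 70 to 1610 s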). The note with it: recombinant KvBeta, 4-cyanobenzaldehyde reduction, at 10 µM, stronger effect = higher value.
Assay [5] shares this target. The assay is described as follows: KvBeta positive modulators, primary screen, biochemical, NADPH fluorescence (AID 623;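 active means NADPH fluorescence slope more negative than the mean of all samples by about 3 SD, 99.7% confidence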;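 further: fluorescence intensity change per second fitted from 20 to 320 s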). The note with it: Recombinant KvBeta, NADPH fluorescence decrease slope, 10 min; at 10 µM; stronger effect = lower value.
Assay [6] concerns the target Alpha-2C adrenergic receptor (Homo sapiens) (UniProt P18825). The assay is described as follows: modulators of alpha2C/GIRK thallium flux, primary screen, cell-based, HEK293 alpha2C/GIRK1/2 (AID 624;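 active means fluorescence slope after compound addition differing from the mean of all screened samples at 99.7% confidence, in either direction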;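 further: slope of fluorescence ratio to pre-addition baseline per second over 15 to 24 s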). The note with it: thallium flux BTC fluorescence, at 10 µM, actives lie on both sides.
Assay [7] in a line: inhibitors of larval lipid processing in zebrafish, primary screen, whole organism, PED6 fluorescence, gall bladder and intestine (AID 686;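 active means a full or partial loss of lipid-probe fluorescence in the fish gall bladder, intestine or both, judged by eye; inactive means no fluorescence loss, or compound toxic to the fish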;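 further: larvae 5 to 7 days old with five fish per well; signal comes from phospholipase A2 cleavage of quenched PED6 carried via bile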). The note with it: Zebrafish larvae PED6 lipid processing, fluorescence scoring; screened at 20 µM (by protocol). The method, boiled down:
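Incubation: overnight exposure of larvae to compound plus PED6 / Test system: live zebrafish larvae aged 5-7 days, whole organism / Amount: 5 larvae per well / Read-out basis: visual per-well fluorescence inhibition score / Signal: visual fluorescence microscopy scoring of gall bladder, gut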

Assay [8] can be described thus: inhibitors of Sendai virus-induced IRF3 signaling, primary screen, TLR/RLR signaling modifier project, cell-based, Sendai virus stimulus, luciferase, 10K MLSCN set (AID 602276;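 active means inhibition at or above 50% at 10 µM; inactive means inhibition below 50%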;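 further: firefly luciferase from ISG56 promoter only with Renilla not read in this screen; 0% = Sendai virus plus DMSO and 100% = medium plus DMSO without virus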). The settings on record: HEK293 RL24 IRF3 luciferase reporter, at 10 µM, stronger effect = higher value. For orientation: In a reporter assay the amount or activity of a reporter protein is the signal.

Assay [9] can be described thus: inhibitors of poly I:C-induced TLR3 signaling, primary screen, cell-based, poly I:C stimulus, luciferase, 10K MLSCN set (AID 602277). The settings on record: HEK293-TLR3 RL24 IRF3 luciferase reporter, at 10 µM, stronger effect = higher value.

Voltage-gated potassium channel subunit beta-2 (Rattus norvegicus), sequence (P62483 whole entry, looked up): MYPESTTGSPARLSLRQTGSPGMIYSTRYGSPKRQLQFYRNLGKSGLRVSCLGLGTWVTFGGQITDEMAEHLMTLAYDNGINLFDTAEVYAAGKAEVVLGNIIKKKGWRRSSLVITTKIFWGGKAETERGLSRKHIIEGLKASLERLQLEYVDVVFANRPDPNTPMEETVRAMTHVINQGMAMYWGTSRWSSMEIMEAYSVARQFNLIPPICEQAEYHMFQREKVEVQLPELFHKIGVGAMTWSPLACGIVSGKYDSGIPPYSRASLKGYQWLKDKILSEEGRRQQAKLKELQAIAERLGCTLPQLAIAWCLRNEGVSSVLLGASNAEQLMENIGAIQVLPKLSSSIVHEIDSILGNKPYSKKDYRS
Alpha-2C adrenergic receptor (Homo sapiens), sequence (P18825 whole entry, looked up): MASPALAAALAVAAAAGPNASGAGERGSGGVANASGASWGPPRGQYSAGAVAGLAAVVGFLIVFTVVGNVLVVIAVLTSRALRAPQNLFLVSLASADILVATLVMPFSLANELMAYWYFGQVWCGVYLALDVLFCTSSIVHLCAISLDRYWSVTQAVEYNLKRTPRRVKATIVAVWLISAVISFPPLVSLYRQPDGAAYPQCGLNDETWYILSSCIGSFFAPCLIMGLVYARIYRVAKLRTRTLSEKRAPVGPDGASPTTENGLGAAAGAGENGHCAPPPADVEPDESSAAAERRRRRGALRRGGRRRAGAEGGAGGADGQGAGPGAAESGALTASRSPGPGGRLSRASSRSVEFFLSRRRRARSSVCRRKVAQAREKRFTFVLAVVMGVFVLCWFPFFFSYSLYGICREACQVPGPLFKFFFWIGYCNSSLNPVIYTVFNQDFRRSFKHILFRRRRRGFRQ

With `O=C(CCCn1c(=O)[nH]c2ccsc2c1=O)N1CCN(c2ccccn2)CC1`, the cell count in assay [1] worked out at 665. For the same compound, the inhibition is -5.2% (inactive) in assay [1], -13.1% (inactive) in assay [3], 8.33% (inactive) in [8] and 13.1% (inactive) in [9]. In addition, the inhibition of aggregation in assay [2] was -1% (inactive). Further, the nuclei count was 97.2% in assay [2] and 106% in assay [3]. The fluorescence slope in assay [4] is -0.386 (inactive). The NADPH fluorescence slope in assay [5] is -4.1e-05 (inactive). Moreover, the slope in assay [6] was 0.00451 (inactive). Further, the result in [7] was inactive.

With `O=C(Nc1cccnc1)Nc1ccc(F)c(Cl)c1`, the cell count in assay [1] was found to be 347. Further, the inhibition is 11.8% (inactive) in assay [1], -15.8% (inactive) in [3], -39.2% (inactive) in assay [8] and -103% (inactive) in assay [9]. Also, in assay [2], the inhibition of aggregation was -11.4% (inactive). In addition, the nuclei count in assay [2] is 94.2%; in [3], 107%. Also, the fluorescence slope in assay [4] is -0.517 (inactive). The NADPH fluorescence slope in [5] is 1.7e-05 (inactive). Also, the slope in assay [6] is 0.00552 (inactive). In addition, the outcome in assay [7] is “inactive; toxic”.

In the case of `COc1cc(C(=O)N(C)c2nnc(-c3cccnc3)s2)cc(OC)c1OC`, in [1], the cell count is 646. Also, the inhibition is -5.5% (inactive) in [1], 3.6% (inactive) in assay [3], -9.5% (inactive) in assay [8] and -1.29% (inactive) in assay [9]. In addition, the inhibition of aggregation in assay [2] is 0.4% (inactive). The nuclei count in assay [2] worked out at 99.2%; in assay [3], 103%. The fluorescence slope in [4] is -0.5 (inactive). In addition, the NADPH fluorescence slope in [5] is 1.3e-05 (inactive). Moreover, the slope in assay [6] was 0.00473 (inactive). For the same compound, the outcome in assay [7] was inactive.

On to `COc1cc(C(=O)Nc2cc(-c3ccccc3)[nH]n2)cc(OC)c1OC`, for which, in assay [1], the cell count is 456. Moreover, the inhibition in [1] is -6.3% (inactive); in assay [3], -41% (inactive); in assay [8], 22.1% (inactive); in assay [9], 33.8% (inactive). The inhibition of aggregation in [2] was 15.9% (inactive). For the same compound, the nuclei count is 94.3% in assay [2] and 114% in assay [3]. Also, the fluorescence slope in assay [4] was -0.385 (inactive). Further, in [5], the NADPH fluorescence slope was -4.1e-05 (inactive). Also, the slope in assay [6] is 0.00552 (inactive). Besides, in [7], the compound was classed as inactive.

As for `COC(=O)c1ccc(CSc2nc3ccccc3s2)o1`, the cell count in assay [1] was 483. Besides, the inhibition in [1] is -6.3% (inactive); in assay [3], -0.4% (inactive); in assay [8] it was -35.6% (inactive); in [9], -50.2% (inactive). Also, the inhibition of aggregation in assay [2] was -4% (inactive). The nuclei count amounted to 126% in [2] and 104% in assay [3]. Besides, the fluorescence slope in [4] is -0.47 (inactive). The NADPH fluorescence slope in [5] was -1.1e-05 (inactive). Moreover, in assay [6], the slope was 0.00436 (inactive). In addition, the outcome in assay [7] was inactive.

As to `CSc1c(CC(=O)NCCO)n(C)c2ccccc12`, the cell count in [1] amounted to 575. In addition, the inhibition in assay [1] is -14% (inactive); in assay [3], -3.5% (inactive); in [8] it was 1.14% (inactive); in assay [9] it was 5.52% (inactive). In assay [2], the inhibition of aggregation is 8.4% (inactive). Further, the nuclei count in assay [2] came out at 88%; in assay [3] it was 105%. The fluorescence slope in assay [4] is -0.338 (inactive). Further, the NADPH fluorescence slope in [5] was 1.3e-05 (inactive). Further, the slope in assay [6] is 0.005 (inactive). Further, the outcome in assay [7] was inactive.

`O=C(CSc1nnc(Cc2ccccc2)n1-c1cccc(Cl)c1)N1CCOCC1`: the cell count in assay [1] came out at 352. For the same compound, the inhibition was 10.5% (inactive) in [1], -207% (inactive) in [3], -1.07% (inactive) in assay [8] and 9.14% (inactive) in assay [9]. For the same compound, the inhibition of aggregation in assay [2] is -18.8% (inactive). Further, the nuclei count turned out to be 85.8% in [2] and 119% in [3]. Also, the fluorescence slope in [4] was -0.4 (inactive). The NADPH fluorescence slope in assay [5] was -4.5e-05 (inactive). Moreover, in assay [6], the slope is 0.00585 (inactive). Further, in assay [7], the compound was classed as inactive.

Turning to `CCN(CC)C(c1ccc(C)cc1)c1nnnn1C1CCCCC1` (stereo unspecified), the cell count in assay [1] amounted to 438. Besides, the inhibition was -6.7% (inactive) in [1], 60% (inactive) in assay [3], 16.7% (inactive) in assay [8] and 25.8% (inactive) in [9]. Moreover, the inhibition of aggregation in assay [2] was 37.1% (inactive). The nuclei count in [2] was 85.4%; in assay [3], 88.2%. Besides, the fluorescence slope in assay [4] was -0.399 (inactive). Further, in [5], the NADPH fluorescence slope was -6.9e-05 (inactive). The slope in assay [6] was 0.00367 (inactive). In [7], the compound was called inactive.

For the compound `CC1CCCCC1NC(=O)COc1ccc(-n2cnnn2)cc1` (stereo unspecified), in assay [1], the cell count was determined as 508. For the same compound, the inhibition in assay [1] was 6.8% (inactive); in [3] it was -175% (inactive); in assay [8], 6.84% (inactive); in [9], 25.1% (inactive). The inhibition of aggregation in [2] is 5.2% (inactive). In addition, the nuclei count in assay [2] was 81.6%; in assay [3], 108%. Also, in [4], the fluorescence slope is -0.449 (inactive). Besides, the NADPH fluorescence slope in assay [5] was -7.6e-05 (inactive). Besides, the slope in assay [6] is 0.00588 (inactive). Also, the outcome in [7] was inactive.

`CCC(=O)Oc1ccc(C/C(=N\O)c2ccc(O)cc2O)o1`: in assay [1], the cell count came out at 405. Moreover, the inhibition in [1] is 1.5% (inactive); in assay [3], -54.6% (inactive); in assay [8], -8.2% (inactive); in [9], -21.3% (inactive). For the same compound, in [2], the inhibition of aggregation was 24.3% (inactive). Also, the figures for the nuclei count in assay [2] and in assay [3] were 95.9% and 115%, respectively. The fluorescence slope in [4] was -0.502 (inactive). Further, the NADPH fluorescence slope in [5] was 4.5e-05 (inactive). Besides, the slope in assay [6] was 0.00444 (inactive). Also, in [7], the outcome was inactive.

In the case of `COC(=O)C1=C(C)Nc2ncnn2C1c1ccco1` (stereo unspecified), in [1], the cell count was 303. Besides, the inhibition in assay [1] was -4.2% (inactive); in assay [3], 5.2% (inactive); in [8] it was 15.5% (inactive); in assay [9] it was 16.5% (inactive). For the same compound, in assay [2], the inhibition of aggregation is -6.6% (inactive). Besides, the nuclei count turned out to be 100% in [2] and 93.9% in [3]. The fluorescence slope in [4] is -0.432 (inactive). For the same compound, in assay [5], the NADPH fluorescence slope was -6e-05 (inactive). For the same compound, the slope in assay [6] was 0.00405 (inactive). Also, the call in assay [7] was inactive.

`O=C(O)C1CCCCC1C(=O)Nc1ccccn1` (stereo unspecified): the cell count in assay [1] worked out at 475. Also, the inhibition is -7.1% (inactive) in assay [1], 18.5% (inactive) in assay [3], 7.72% (inactive) in assay [8] and 0.963% (inactive) in assay [9]. Also, the inhibition of aggregation in [2] is -2.7% (inactive). The nuclei count in [2] is 109%; in assay [3], 83.2%. Further, the fluorescence slope in assay [4] is -0.445 (inactive). The NADPH fluorescence slope in [5] was -5e-05 (inactive). Also, in [6], the slope was 0.00502 (inactive). Besides, in assay [7], the call was inactive.

As for `Cc1nnc(SCc2nnc(-c3ccccc3Br)o2)n1-c1ccccc1`, in assay [1], the cell count stood at 730. Also, the inhibition in [1] was 14.5% (inactive); in assay [3] it was -59.5% (inactive); in [8], 6.33% (inactive); in assay [9], 8.93% (inactive). Also, the inhibition of aggregation in assay [2] is 38.5% (inactive). The nuclei count in assay [2] is 87.5%; in assay [3], 93.8%. Also, the fluorescence slope in assay [4] is -0.455 (inactive). Also, in [5], the NADPH fluorescence slope is -4e-05 (inactive). The slope in assay [6] is 0.00597 (inactive). Moreover, the result in assay [7] was inactive.

Broadly, the inhibition is the relative decrease from the control value, in per cent.
